According to ChEMBL document CHEMBL1131239, “Orally active benzamide antipsychotic agents with affinity for dopamine D2, serotonin 5-HT1A, and adrenergic alpha1 receptors” (J Med Chem, 1998):

Test system: Rattus norvegicus
Assay: compound was tested for antipsychotic activity by conditioned avoidance response(CAR) assay in rats with a pretreatment period of 30 min upon intra peritoneal administration at a concentration of 1 mg/kg.
Assay type: functional
Conditions: not given
How it was run: (§1)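 Trained rats (N = 4) were run in 1-h sessions on two consecutive days, with the experimenter blind to drug and dose. Fed rats had food and water until placed in the test chambers. Fasted rats had no food overnight before the experiment.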

Compound | inhibition in vivo at 1 mg/kg [%]
CC(C)Oc1ccccc1N1CCN(Cc2cccc(C(=O)N3CCOCC3)c2)CC1 | -94.5
CC(C)Oc1cc(F)ccc1N1CCN(Cc2cccc(C(=O)N3CCCCC3)c2)CC1 | -22.6
CC(C)Oc1ccccc1N1CCN(CCc2ccc(C(=O)N3CCCCC3)cc2)CC1 | -1.1
CC(C)Oc1ccccc1N1CCN(Cc2cccc(C(=O)N(C)C3CCCCC3)c2)CC1 | -9.3
CC(C)Oc1ccccc1N1CCN(Cc2cccc(C(=O)N3CCCCCCC3)c2)CC1 | -24.5
N#Cc1ccccc1N1CCN(Cc2cccc(C(=O)N3CCCCC3)c2)CC1 | -5.3
CC(C)Oc1ccccc1N1CCN(Cc2cccc(C(N)=O)c2)CC1 | -3

Test system: Rattus norvegicus
Assay: (§2) compound was tested for antipsychotic activity by conditioned avoidance response(CAR) assay in rats with a pretreatment period of 30 min upon intra peritoneal administration at a concentration of 15 mg/kg.
Assay type: functional
Conditions: not given

Compound | inhibition in vivo at 15 mg/kg [%]
O=C(c1cccc(CN2CCN(c3ccc(Cl)cc3)CC2)c1)N1CCCCC1 | -4.7
O=C(c1cccc(CN2CCN(c3ccccc3)CC2)c1)N1CCCCC1 | -82.1
O=C(c1cccc(CN2CCN(c3cccc4ccccc34)CC2)c1)N1CCCCC1 | -18.8
CN1CCN(Cc2cccc(C(=O)N3CCCCC3)c2)CC1 | 0.4
O=C(c1cccc(CN2CCN(c3ccccc3Cl)CC2)c1)N1CCCCC1 | -68.6
CCN1CCCC1CNC(=O)c1cccc(CN2CCN(c3ccccc3OC(C)C)CC2)c1 (stereo not drawn) | -74.9
O=C(c1cccc(CN2CCN(c3ncccn3)CC2)c1)N1CCCCC1 | -6.8
CC(C)Oc1ccccc1N1CCN(Cc2cccc(C(=O)N3CCC3)c2)CC1 | -87
O=C(c1cccc(CN2CCN(c3ccccc3C(F)(F)F)CC2)c1)N1CCCCC1 | -59.7

Test system: Rattus norvegicus
Assay: as §2
Assay type: functional
Conditions: not given
How it was run: as §1

Compound | inhibition in vivo at 15 mg/kg [%]
CC(C)Oc1ccccc1N1CCN(CCc2ccc(C(=O)N3CCCCC3)cc2)CC1 | -98.2

Test system: Rattus norvegicus
Assay: compound was tested for antipsychotic activity by conditioned avoidance response(CAR) assay in rats with a pretreatment period of 60 min upon peroral administration at a concentration of 20 mg/kg.
Assay type: functional
Conditions: route oral

Compound | inhibition in vivo at 20 mg/kg [%]
CC(C)Oc1ccccc1N1CCN(Cc2cccc(C(=O)N3CCOCC3)c2)CC1 | -96.2
CC(C)Oc1ccccc1N1CCN(Cc2cccc(C(=O)N3CCCCCCC3)c2)CC1 | -84.7
N#Cc1ccccc1N1CCN(Cc2cccc(C(=O)N3CCCCC3)c2)CC1 | -5.4
CC(C)Oc1ccccc1N1CCN(Cc2cccc(C(N)=O)c2)CC1 | -1.1

Test system: Rattus norvegicus
Assay: Percent catalepsy in male Spargue-Dawley rat at pretreatment time 60 mins and when administered ip at dose 50 mg/kg
Assay type: functional
Conditions: route intraperitoneal
How it was run: (§3)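 Catalepsy in rats, groups of five per drug treatment, scored blind to drug and dose. Each session included a saline or vehicle negative control and a haloperidol 2 mg/kg positive control. Deaths during the experiment were recorded in the catalepsy column as number dead out of five.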

Compound | Catalepsy [%]
CC(C)Oc1cc(F)ccc1N1CCN(Cc2cccc(C(=O)N3CCCCC3)c2)CC1 | 45.2
CC(C)Oc1ccccc1N1CCN(Cc2cccc(C(=O)N(C)C3CCCCC3)c2)CC1 | 0
CC(C)Oc1ccccc1N1CCN(Cc2cccc(C(=O)N3CCCCCCC3)c2)CC1 | 34.4

Target: T1, 5-hydroxytryptamine receptor 1A (Rattus norvegicus, UniProt P19327)
T1 sequence (P19327 whole entry): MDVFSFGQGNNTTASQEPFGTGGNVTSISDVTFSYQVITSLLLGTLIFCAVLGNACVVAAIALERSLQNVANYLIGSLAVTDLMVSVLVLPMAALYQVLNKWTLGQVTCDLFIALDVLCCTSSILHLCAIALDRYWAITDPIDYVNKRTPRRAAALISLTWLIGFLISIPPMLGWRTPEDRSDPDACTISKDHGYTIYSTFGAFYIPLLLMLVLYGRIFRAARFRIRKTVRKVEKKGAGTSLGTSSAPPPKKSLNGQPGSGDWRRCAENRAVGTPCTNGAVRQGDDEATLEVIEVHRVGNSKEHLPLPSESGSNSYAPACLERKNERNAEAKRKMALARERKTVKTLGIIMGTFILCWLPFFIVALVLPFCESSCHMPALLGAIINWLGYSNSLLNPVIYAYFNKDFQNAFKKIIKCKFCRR
Assay: Compound was evaluated for its binding affinity against 5-hydroxytryptamine 1A receptor from rat cerebral cortex
Assay type: tissue-based
Conditions: not given

Compound | Ki [nM]
O=C(c1cccc(CN2CCN(c3ccc(Cl)cc3)CC2)c1)N1CCCCC1 | 121
CC(C)Oc1ccccc1N1CCN(Cc2cccc(C(=O)N3CCOCC3)c2)CC1 | 3.2
CC(C)Oc1cc(F)ccc1N1CCN(Cc2cccc(C(=O)N3CCCCC3)c2)CC1 | 4.2
O=C(c1cccc(CN2CCN(c3ccccc3)CC2)c1)N1CCCCC1 | 7.2
O=C(c1cccc(CN2CCN(c3cccc4ccccc34)CC2)c1)N1CCCCC1 | 1.8
CC(C)Oc1ccccc1N1CCN(CCc2ccc(C(=O)N3CCCCC3)cc2)CC1 | 2.5
O=C(c1cccc(CN2CCN(c3ccccc3Cl)CC2)c1)N1CCCCC1 | 8.2
CCN1CCCC1CNC(=O)c1cccc(CN2CCN(c3ccccc3OC(C)C)CC2)c1 (stereo not drawn) | 121
CC(C)Oc1ccccc1N1CCN(Cc2cccc(C(=O)N(C)C3CCCCC3)c2)CC1 | 1.2
O=C(c1cccc(CN2CCN(c3ncccn3)CC2)c1)N1CCCCC1 | 12
CC(C)Oc1ccccc1N1CCN(Cc2cccc(C(=O)N3CCC3)c2)CC1 | 3.4
O=C(c1cccc(CN2CCN(c3ccccc3C(F)(F)F)CC2)c1)N1CCCCC1 | 0.8
CC(C)Oc1ccccc1N1CCN(Cc2cccc(C(=O)N3CCCCCCC3)c2)CC1 | 0.13
N#Cc1ccccc1N1CCN(Cc2cccc(C(=O)N3CCCCC3)c2)CC1 | 2.5
CC(C)Oc1ccccc1N1CCN(Cc2cccc(C(N)=O)c2)CC1 | 18

Test system: Rattus norvegicus
Assay: compound was tested for antipsychotic activity by conditioned avoidance response(CAR) assay in rats with a pretreatment period of 30 min upon intra peritoneal administration at a concentration of 5 mg/kg.
Assay type: functional
Conditions: not given
How it was run: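 Rat conditioned avoidance test modified from Martin et al. Trained rats (N = 4) were run in 1-h sessions on two consecutive days. Fed animals had food and water until placed in the test chambers. Dosing was ip with 30 min pretreatment, and activity was expressed as percent inhibition at the stated dose.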

Compound | inhibition in vivo at 5 mg/kg [%]
CC(C)Oc1ccccc1N1CCN(Cc2cccc(C(=O)N3CCOCC3)c2)CC1 | -95.4
CC(C)Oc1cc(F)ccc1N1CCN(Cc2cccc(C(=O)N3CCCCC3)c2)CC1 | -82.6
O=C(c1cccc(CN2CCN(c3ccccc3)CC2)c1)N1CCCCC1 | -2.2
O=C(c1cccc(CN2CCN(c3ccccc3Cl)CC2)c1)N1CCCCC1 | -67.9
CCN1CCCC1CNC(=O)c1cccc(CN2CCN(c3ccccc3OC(C)C)CC2)c1 (stereo not drawn) | -19.4
CC(C)Oc1ccccc1N1CCN(Cc2cccc(C(=O)N(C)C3CCCCC3)c2)CC1 | -98.9
O=C(c1cccc(CN2CCN(c3ncccn3)CC2)c1)N1CCCCC1 | -17.9
O=C(c1cccc(CN2CCN(c3ccccc3C(F)(F)F)CC2)c1)N1CCCCC1 | -5.5
CC(C)Oc1ccccc1N1CCN(Cc2cccc(C(=O)N3CCCCCCC3)c2)CC1 | -90.4
N#Cc1ccccc1N1CCN(Cc2cccc(C(=O)N3CCCCC3)c2)CC1 | -73.9
CC(C)Oc1ccccc1N1CCN(Cc2cccc(C(N)=O)c2)CC1 | -88.5

Test system: Rattus norvegicus
Assay: Percent catalepsy in male Spargue-Dawley rat at pretreatment time 240 mins and when administered ip at dose 50 mg/kg
Assay type: functional
Conditions: route intraperitoneal
How it was run: as §3

Compound | Catalepsy [%]
CC(C)Oc1cc(F)ccc1N1CCN(Cc2cccc(C(=O)N3CCCCC3)c2)CC1 | 50
CC(C)Oc1ccccc1N1CCN(Cc2cccc(C(=O)N(C)C3CCCCC3)c2)CC1 | 58.1
CC(C)Oc1ccccc1N1CCN(Cc2cccc(C(=O)N3CCCCCCC3)c2)CC1 | 17.6

Target: T2, Adrenergic receptor alpha-1 (Rattus norvegicus, UniProt P15823+P23944+P43140)
T2 sequence (P15823 whole entry): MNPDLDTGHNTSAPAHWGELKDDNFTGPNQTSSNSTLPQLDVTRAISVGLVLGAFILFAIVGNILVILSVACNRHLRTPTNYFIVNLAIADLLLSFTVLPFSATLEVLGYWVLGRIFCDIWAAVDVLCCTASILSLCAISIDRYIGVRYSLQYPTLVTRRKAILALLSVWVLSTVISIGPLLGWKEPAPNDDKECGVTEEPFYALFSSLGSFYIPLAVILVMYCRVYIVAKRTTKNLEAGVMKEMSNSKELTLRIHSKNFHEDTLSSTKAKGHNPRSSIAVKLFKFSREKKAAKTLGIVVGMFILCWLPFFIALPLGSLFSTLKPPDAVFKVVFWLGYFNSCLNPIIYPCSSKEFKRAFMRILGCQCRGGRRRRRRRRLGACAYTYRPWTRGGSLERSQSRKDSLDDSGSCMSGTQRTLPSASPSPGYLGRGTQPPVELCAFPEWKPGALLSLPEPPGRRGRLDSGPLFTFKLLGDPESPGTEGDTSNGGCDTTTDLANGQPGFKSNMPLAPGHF
T2 sequence (P23944 whole entry): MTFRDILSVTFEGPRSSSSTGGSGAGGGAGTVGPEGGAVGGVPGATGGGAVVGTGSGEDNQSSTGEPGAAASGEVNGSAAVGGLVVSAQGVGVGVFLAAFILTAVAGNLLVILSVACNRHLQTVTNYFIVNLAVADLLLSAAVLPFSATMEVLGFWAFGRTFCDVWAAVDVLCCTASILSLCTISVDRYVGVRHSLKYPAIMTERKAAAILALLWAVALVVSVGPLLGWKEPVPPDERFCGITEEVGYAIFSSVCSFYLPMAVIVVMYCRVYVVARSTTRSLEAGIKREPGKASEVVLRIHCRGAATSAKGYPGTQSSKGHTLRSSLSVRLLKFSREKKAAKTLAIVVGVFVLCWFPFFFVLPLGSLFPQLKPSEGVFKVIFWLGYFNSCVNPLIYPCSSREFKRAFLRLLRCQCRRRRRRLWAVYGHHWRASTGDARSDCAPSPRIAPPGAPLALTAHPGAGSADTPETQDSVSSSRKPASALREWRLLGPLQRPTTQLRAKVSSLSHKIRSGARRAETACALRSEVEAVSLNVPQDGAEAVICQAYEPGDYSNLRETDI
T2 sequence (P43140 whole entry): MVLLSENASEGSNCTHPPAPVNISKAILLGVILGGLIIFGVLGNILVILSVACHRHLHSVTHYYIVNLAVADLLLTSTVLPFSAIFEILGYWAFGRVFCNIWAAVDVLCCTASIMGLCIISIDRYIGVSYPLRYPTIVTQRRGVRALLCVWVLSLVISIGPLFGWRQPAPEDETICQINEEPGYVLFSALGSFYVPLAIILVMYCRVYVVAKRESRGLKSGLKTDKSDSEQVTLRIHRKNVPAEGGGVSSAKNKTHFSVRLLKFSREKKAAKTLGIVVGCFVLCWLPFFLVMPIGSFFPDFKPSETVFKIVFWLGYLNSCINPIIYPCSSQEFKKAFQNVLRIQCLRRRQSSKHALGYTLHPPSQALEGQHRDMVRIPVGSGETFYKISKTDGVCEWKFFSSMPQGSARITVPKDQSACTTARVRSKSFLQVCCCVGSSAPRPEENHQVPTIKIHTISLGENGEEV
Assay: Binding affinity against Alpha-1 adrenergic receptor from rat cerebral cortex
Assay type: tissue-based
Conditions: not given

Compound | Ki [nM]
O=C(c1cccc(CN2CCN(c3ccc(Cl)cc3)CC2)c1)N1CCCCC1 | 486
CC(C)Oc1ccccc1N1CCN(Cc2cccc(C(=O)N3CCOCC3)c2)CC1 | 29
CC(C)Oc1cc(F)ccc1N1CCN(Cc2cccc(C(=O)N3CCCCC3)c2)CC1 | 6
O=C(c1cccc(CN2CCN(c3ccccc3)CC2)c1)N1CCCCC1 | 44
O=C(c1cccc(CN2CCN(c3cccc4ccccc34)CC2)c1)N1CCCCC1 | 57
CN1CCN(Cc2cccc(C(=O)N3CCCCC3)c2)CC1 | > 1000
CC(C)Oc1ccccc1N1CCN(CCc2ccc(C(=O)N3CCCCC3)cc2)CC1 | 2.1
O=C(c1cccc(CN2CCN(c3ccccc3Cl)CC2)c1)N1CCCCC1 | 16
CCN1CCCC1CNC(=O)c1cccc(CN2CCN(c3ccccc3OC(C)C)CC2)c1 (stereo not drawn) | 486
CC(C)Oc1ccccc1N1CCN(Cc2cccc(C(=O)N(C)C3CCCCC3)c2)CC1 | 1.2
CC(C)Oc1ccccc1N1CCN(Cc2cccc(C(=O)N3CCC3)c2)CC1 | 1.2
O=C(c1cccc(CN2CCN(c3ccccc3C(F)(F)F)CC2)c1)N1CCCCC1 | 3.3
CC(C)Oc1ccccc1N1CCN(Cc2cccc(C(=O)N3CCCCCCC3)c2)CC1 | 1.9
N#Cc1ccccc1N1CCN(Cc2cccc(C(=O)N3CCCCC3)c2)CC1 | 19
CC(C)Oc1ccccc1N1CCN(Cc2cccc(C(N)=O)c2)CC1 | 11.4
